Assay [1] concerns the target 5-hydroxytryptamine receptor 7 (Homo sapiens, UniProt P34969). Description: Displacement of [3H]-5-CT from human 5-HT7b receptor expressed in HEK293 cells after 1 hr. The assay is classed as cell-based.
Assay [2] deals with T1, 5-hydroxytryptamine receptor 1A (Homo sapiens, UniProt P08908).
T1 sequence (P08908 whole entry): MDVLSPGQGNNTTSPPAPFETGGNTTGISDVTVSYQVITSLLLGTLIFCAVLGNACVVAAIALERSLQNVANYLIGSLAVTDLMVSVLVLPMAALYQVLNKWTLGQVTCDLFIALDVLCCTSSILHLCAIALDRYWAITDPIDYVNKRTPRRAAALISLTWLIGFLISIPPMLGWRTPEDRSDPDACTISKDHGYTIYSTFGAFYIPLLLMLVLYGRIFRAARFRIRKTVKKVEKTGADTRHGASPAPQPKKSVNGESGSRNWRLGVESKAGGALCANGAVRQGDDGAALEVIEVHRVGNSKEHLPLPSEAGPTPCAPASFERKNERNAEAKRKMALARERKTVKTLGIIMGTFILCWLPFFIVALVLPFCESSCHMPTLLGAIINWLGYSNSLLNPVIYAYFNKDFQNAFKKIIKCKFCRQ
Description: Displacement of [3H]-8-OH-DPAT from human 5-HT1A receptor expressed in HEK293 cells after 1 hr. The assay is classed as cell-based. The method, boiled down: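 Membranes from stably transfected HEK293 cells (human 5-HT1A), homogenized in 50 mM Tris–HCl, 0.1 mM EDTA, 4 mM MgCl2, 10 µM pargyline, 0.1% ascorbate; incubated 1 h at room temperature, then rapid filtration and radioactivity counting. Nonspecific binding with 10 µM 5-HT.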

For assay [3], the target named is 5-hydroxytryptamine receptor 6 (Homo sapiens, UniProt P50406). Description: Displacement of [3H]-LSD from human 5-HT6 receptor expressed in HEK293 cells after 1 hr. The format is cell-based.
Sequence of 5-hydroxytryptamine receptor 6 (P50406 whole entry): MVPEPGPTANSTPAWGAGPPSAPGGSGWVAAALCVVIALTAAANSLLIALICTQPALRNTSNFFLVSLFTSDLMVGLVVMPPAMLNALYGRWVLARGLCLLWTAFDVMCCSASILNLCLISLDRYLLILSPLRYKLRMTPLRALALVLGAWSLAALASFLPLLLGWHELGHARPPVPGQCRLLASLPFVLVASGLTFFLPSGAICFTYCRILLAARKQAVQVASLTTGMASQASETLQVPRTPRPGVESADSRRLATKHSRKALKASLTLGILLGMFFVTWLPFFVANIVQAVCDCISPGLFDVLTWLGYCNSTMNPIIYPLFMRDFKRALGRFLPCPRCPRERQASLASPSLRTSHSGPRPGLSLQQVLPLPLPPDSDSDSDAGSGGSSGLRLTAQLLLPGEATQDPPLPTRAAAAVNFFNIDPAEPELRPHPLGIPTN
A further assay concerns the target D(2) dopamine receptor (Homo sapiens, UniProt P14416). Put plainly: Binding affinity to human dopamine D2L receptor expressed in HEK293 cells after 1 hr. The assay is classed as cell-based.
For another assay, the species on record is Homo sapiens. Description: Selectivity ratio of Ki for human 5-HT1A receptor to Ki for human 5-HT7b receptor.

The source of these data is ChEMBL document CHEMBL2157986, “The multiobjective based design, synthesis and evaluation of the arylsulfonamide/amide derivatives of aryloxyethyl- and arylthioethyl- piperidines and pyrrolidines as a novel class of potent 5-HT₇ receptor antagonists” (Eur J Med Chem, 2012).

Sequence of 5-hydroxytryptamine receptor 7 (P34969 whole entry): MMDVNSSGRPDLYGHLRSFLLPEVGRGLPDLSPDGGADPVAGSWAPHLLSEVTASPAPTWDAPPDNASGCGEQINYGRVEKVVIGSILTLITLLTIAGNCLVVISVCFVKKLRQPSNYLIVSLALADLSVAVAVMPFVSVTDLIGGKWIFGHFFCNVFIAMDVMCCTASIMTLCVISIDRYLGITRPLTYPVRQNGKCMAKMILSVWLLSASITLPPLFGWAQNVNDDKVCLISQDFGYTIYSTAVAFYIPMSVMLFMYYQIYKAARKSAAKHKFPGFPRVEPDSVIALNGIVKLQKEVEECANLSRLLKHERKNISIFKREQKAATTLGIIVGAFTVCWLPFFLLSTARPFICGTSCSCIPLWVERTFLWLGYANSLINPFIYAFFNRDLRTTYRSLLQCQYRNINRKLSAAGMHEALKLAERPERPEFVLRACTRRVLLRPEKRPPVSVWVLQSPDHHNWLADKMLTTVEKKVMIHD
Sequence of D(2) dopamine receptor (P14416 whole entry): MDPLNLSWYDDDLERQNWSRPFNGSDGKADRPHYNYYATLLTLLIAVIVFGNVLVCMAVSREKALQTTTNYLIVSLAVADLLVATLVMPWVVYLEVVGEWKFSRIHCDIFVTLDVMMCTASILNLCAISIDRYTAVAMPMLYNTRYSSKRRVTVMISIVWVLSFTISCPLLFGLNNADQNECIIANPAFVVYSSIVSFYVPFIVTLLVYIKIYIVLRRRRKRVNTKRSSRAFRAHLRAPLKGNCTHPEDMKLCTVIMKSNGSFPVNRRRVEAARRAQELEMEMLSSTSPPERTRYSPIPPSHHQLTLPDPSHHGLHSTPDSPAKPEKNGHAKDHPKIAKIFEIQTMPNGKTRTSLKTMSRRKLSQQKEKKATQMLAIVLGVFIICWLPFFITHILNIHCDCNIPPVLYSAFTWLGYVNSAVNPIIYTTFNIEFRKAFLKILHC

In the case of `O=S(=O)(NC1CCN(CCOc2ccccc2-c2ccccc2)C1)c1cccs1` (stereo not given), the Ki in assay [1] came out at 10 nM; in assay [2], 45 nM; in assay [3], 267 nM; on D(2) dopamine receptor, 16 nM. Moreover, the Ratio Ki in the assay listed under Homo sapiens amounted to 5.
For `O=S(=O)(NC1CCN(CCOc2cccc(F)c2)C1)c1cccs1` (stereo not given), in that order: 1440 nM, 270 nM, 1780 nM, 729 nM and under 1.
For `CSc1ccccc1OCCN1CCC(NS(=O)(=O)c2cccc(Cl)c2)C1` (stereo not given), in that order: 15 nM, 5 nM, 185 nM, 36 nM and under 1.
For `O=S(=O)(NC1CCN(CCOc2cccc3c2CCCC3)C1)c1cc(F)ccc1F` (stereo not given), in that order: 16 nM, 10 nM, 156 nM, 60 nM and under 1.
As to `CC(C)c1ccccc1OCCN1CCC(NS(=O)(=O)c2cccs2)C1` (stereo not given), the inhibition constant (Ki) in assay [1] is 29 nM; in assay [2] it was 21 nM; in assay [3] it was 258 nM; on D(2) dopamine receptor, 16 nM. Moreover, the Ratio Ki in the assay filed under Homo sapiens was under 1.
In the case of `CC(C)c1ccccc1OCCN1CCC(CNS(=O)(=O)c2ccc(F)cc2)CC1`, the Ki in assay [1] was 60 nM; in assay [2], 141 nM; in assay [3], 313 nM; at D(2) dopamine receptor it was 50 nM. Also, the Ratio Ki in the assay listed under Homo sapiens is 2.
Consider `O=S(=O)(NCC1CCN(CCOc2cccc(F)c2)CC1)c1cccc(Cl)c1`, for which the inhibitory constant (Ki) in assay [1] turned out to be 2190 nM; in assay [2], 283 nM; in assay [3] it was 831 nM; at D(2) dopamine receptor, 560 nM. Besides, the Ratio Ki in the assay filed under Homo sapiens was under 1.
Regarding `O=C(NC1CCN(CCOc2ccccc2-c2ccccc2)C1)c1cccc(F)c1F` (stereo not given), the Ki in assay [1] amounted to 21 nM; in assay [2] it was 48 nM; in assay [3] it was 1800 nM; at D(2) dopamine receptor, 15 nM. In addition, the Ratio Ki in the assay listed under Homo sapiens came out at 2.
For `CC(C)c1ccccc1OCCN1CCC(NS(=O)(=O)c2ccc(F)cc2)CC1`, in that order: 0.3 nM, 436 nM, 240 nM, 51 nM and 1450.
